The source made the active and inactive calls.
Columns and labels:
Mus musculus [1] = experiment: Analgesic activity in CD1 mouse assessed as acetic acid-induced writhing at 1 mmol/kg, po after 1 hr; type: functional
Procedure, shortened: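 Mice fasted overnight, dosed orally by esophageal cannula under brief halothane, 1 mmol/kg; 1 h reading, n = 9–16 per group. Writhing induced by ip 0.4% acetic acid, 10 mL/kg, given 25 min after drug; writhes counted for 10 min starting 5 min after injection. Expressed as % analgesia ± SEM.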

Mus musculus [2] = experiment: Hepatotoxicity in mouse assessed as plasma GPT levels at 3.7 mmol/kg, po after 24 hrs; type: toxicity, organism-based; conditions: in vivo
Procedure, shortened: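 C57BL/6 mice given a single 3.7 mmol/kg oral dose; plasma GPT measured spectrophotometrically 24 h later and reported as SF units/mL ± SD.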

HepG2 [3] = experiment: Hepatotoxicity against HEPG2 cells after 6 to 8 hrs by tryptan blue exclusion test; type: functional, cell-based; conditions: Homo sapiens
Procedure, shortened: (§1)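 HEPG-2 cells at 80% confluence were serum-starved 6–8 h (EMEM, 0.5% FBS), then exposed to the compound for 6–8 h at 37 °C. Cell toxicity was assessed by Trypan blue exclusion.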

[4] = Drug level in CD1 mouse urine assessed as unmetabolized fractions at 3 mmol/kg, po; type: ADME, tissue-based; conditions: read-out: Activity
Procedure, shortened: (§2)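 Two-month-old CD-1 mice, fasted overnight, given a single oral 3 mmol/kg dose in Tween 20 under light halothane. Housed two per metabolic cage, with food from 6 h; urine collected on ice over 24 h. After centrifugation and filtration, analysed by HPLC–MS on a C18 column with an ammonium acetate/acetonitrile gradient; UV detection at 280, 254 and 210 nm.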

Mus musculus [5] = experiment: Analgesic activity in CD1 mouse upto 3010 umol/kg by hot plate assay; type: functional, organism-based
Procedure, shortened: (§3)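 Oral doses given to overnight-fasted mice. Latency to lick the hind paw was recorded on a 54 ± 1 °C hot plate, with a 30 s cut-off assigned to non-responders. Testing was done blind.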

Mus musculus [6] = experiment: Hepatotoxicity in CD1 mouse assessed as plasma GPT levels at 6 mmol/kg; type: toxicity, organism-based; conditions: in vivo
Procedure, shortened: (§4)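 CD-1 mice, fasted overnight, dosed orally with 6 mmol/kg by esophageal cannula under brief halothane anesthesia, or vehicle. Blood collected after decapitation at 24 h into heparinized syringes. Plasma spun 3000 rpm for 10 min at 4 C. GPT and GOT activity measured with a spectrophotometric kit. n = 8–12.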

Mus musculus [7] = experiment: Antiinflammatory activity in CD1 mouse by carrageenan-induced paw edema method; type: functional, organism-based
Procedure, shortened: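 Male CD-1 mice dosed orally; 30 min later, under halothane, 50 µL 1% lambda-carrageenan in saline was injected into one hind plantar paw. Paw volume was measured by paw volume meter before and 4 h after injection, expressed as % of vehicle controls ± SEM; n = 4–5 per dose. Indomethacin 30 mg/kg po served as positive control.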

Mus musculus [8] = experiment: Hepatotoxicity in CD1 mouse assessed as renal glutathione levels at 6 mmol/kg; type: toxicity, organism-based; conditions: in vivo
Procedure, shortened: (§5)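 Male CD-1 mice (20–30 g), fasted overnight, received 6 mmol/kg orally by esophageal cannula under brief halothane anesthesia, or vehicle. At 3 h the livers were saline-perfused. Liver was homogenized 5% w/v and kidney 10% w/v in 5% MPA, then centrifuged 3000g for 10 min at 4 C. Supernatant glutathione read colorimetrically. n = 8–12.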

Mus musculus [9] = species on record: Mus musculus; experiment: Analgesic activity in CD1 mouse by formalin-induced pain model after 30 mins; type: functional; conditions: for ED50: CD1, 0.5 h
Procedure, shortened: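 Oral dosing (fasted, halothane, esophageal cannula) 30 min before sc injection of 30 µL 5% buffered formalin into one hind plantar paw. Paw-licking time recorded in 5-min blocks over 90 min; mice habituated to the test box 90 min the day before. Three-way ANOVA (drug × dose × time) with Tukey; ED50 by nonlinear regression.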

Mus musculus [10] = experiment: Hepatotoxicity in CD1 mouse assessed as hepatic glutathione levels at 6 mmol/kg; type: toxicity, organism-based; conditions: in vivo; procedure, shortened: as §5
Mus musculus [11] = experiment: Hepatotoxicity in CD1 mouse assessed as plasma GOT levels at 6 mmol/kg; type: toxicity, organism-based; conditions: in vivo; procedure, shortened: as §4
Mus musculus [12] = experiment: (§6) Toxicity in CD1 mouse assessed as mortality at 6 mmol/kg; type: organism-based; conditions: mouse, in vivo
Procedure, shortened: (§7)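 CD-1 mice, fasted overnight, given a single oral dose of 6 mmol/kg by esophageal cannula under brief halothane anesthesia. Deaths recorded 24 h after dosing, expressed as a fraction of the group (n = 10).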

HepG2 [13] = experiment: Induction of apoptosis in HEPG2 cells by Hoechst staining; type: functional, cell-based; conditions: Homo sapiens
Procedure, shortened: (§8)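 Serum-starved HEPG-2 cells were treated 6–8 h at 37 °C (100 µM). After washing with PBS, cells were stained with Hoechst (2 µM final) for 45 min at 37 °C. Apoptotic cells were detected by confocal fluorescence microscopy.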

HepG2 [14] = experiment: Activation of CAR in HEPG2 cells at 100 uM by Western blot; type: functional, cell-based; conditions: Homo sapiens
Procedure, shortened: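 HEPG-2 cells in EMEM/NEAA/10% FBS, 37 °C, 5% CO2; at 80% confluence held 6–8 h in EMEM with 0.5% FBS, then treated at 100 µM for the times indicated. CAR detected by Western blot on cell extracts (15–20 µg protein, 8–16% gel) with human CAR-specific antibody and ECL, then quantified by densitometry.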

Mus musculus [15] = experiment: Analgesic activity in CD1 mouse upto 3010 umol/kg by tail flick test; type: functional, organism-based
Procedure, shortened: (§9)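 Oral doses given to fasted mice. A focused light beam was aimed at the tail, with intensity set for baseline latencies of 3–4 s; withdrawal latency was recorded by photoelectric cell. Testing was done blind.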

Mus musculus [16] = species on record: Mus musculus; experiment: Analgesic activity in CD1 mouse by acetic acid-induced writhing test after 30 to 40 mins; type: functional
Procedure, shortened: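 Overnight-fasted mice given several oral doses by esophageal cannulation under brief halothane. Acetic acid 0.4% (10 mL/kg ip) injected 25 min post-dose; writhes counted over 10 min from 5 min after injection, i.e. 30–40 min after dosing. Percent analgesia vs vehicle; two-way ANOVA with Tukey; ED50 by nonlinear regression.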

HepG2 [17] = experiment: Upregulation of Fas-ligand in HEPG2 cells by Western blot; type: functional, cell-based; conditions: Homo sapiens
Procedure, shortened: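 HEPG-2 cells at 80% confluence, serum-starved 6–8 h (EMEM, 0.5% FBS), then treated with 100 µM for the times indicated at 37 °C. Fas-ligand measured by Western blot on extracts normalised for protein (15–20 µg loaded), Fas-L-specific antibody, ECL detection, densitometric quantitation.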

HepG2 [18] = experiment: Hepatotoxicity against HEPG2 cells at 100 uM after 6 to 8 hrs by tryptan blue exclusion test; type: functional, cell-based; conditions: Homo sapiens; procedure, shortened: as §1
Mus musculus [19] = experiment: Hepatotoxicity in CD1 mouse assessed as increased plasma GPT levels at 6 mmol/kg; type: toxicity, organism-based; conditions: in vivo
Procedure, shortened: (§10)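 Male CD-1 mice (20–30 g), fasted overnight, received 6 mmol/kg orally by esophageal cannula. At 24 h, blood was collected by decapitation into heparinized syringes and plasma obtained by centrifugation at 4 °C. GPT and GOT were determined with a spectrophotometric kit; n = 8–12. Mortality was recorded at 24 h.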

Mus musculus [20] = experiment: Hepatotoxicity in CD1 mouse assessed as reduction in renal glutathione levels at 6 mmol/kg; type: toxicity, organism-based; conditions: in vivo
Procedure, shortened: (§11)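 Male CD-1 mice (20–30 g), fasted, given 6 mmol/kg orally; killed 3 h later and livers perfused with heparinized saline. Liver homogenized to 5% w/v and kidney to 10% w/v in 5% MPA, then centrifuged 3000g for 10 min at 4 °C. Glutathione in supernatant measured by colorimetric kit; n = 8–12.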

Mus musculus [21] = experiment: Analgesic activity in CD1 mouse upto 6620 umol/kg by tail flick test; type: functional, organism-based; procedure, shortened: as §9
[22] = as §6; type: organism-based; conditions: CD1, mouse, in vivo, 6 mmol/kg; read-out: Activity; procedure, shortened: as §7
HepG2 [23] = experiment: Hepatotoxicity against HEPG2 cells at 200 uM after 6 to 8 hrs by tryptan blue exclusion test; type: functional, cell-based; conditions: Homo sapiens; procedure, shortened: as §1
Mus musculus [24] = experiment: Hepatotoxicity in CD1 mouse assessed as reduction in hepatic glutathione levels at 6 mmol/kg; type: toxicity, organism-based; conditions: in vivo; procedure, shortened: as §11
[25] = Hepatotoxicity in C57BL/6 mouse; type: toxicity, organism-based; conditions: in vivo
Mus musculus [26] = experiment: Hepatotoxicity in CD1 mouse assessed as increased plasma GOT levels at 6 mmol/kg; type: toxicity, organism-based; conditions: in vivo; procedure, shortened: as §10
HepG2 [27] = experiment: Induction of apoptosis in HEPG2 cells at 100 uM after 6 to 8 hrs by Hoechst staining; type: functional, cell-based; conditions: Homo sapiens; procedure, shortened: as §8
Mus musculus [28] = experiment: Analgesic activity in CD1 mouse upto 6620 umol/kg by hot plate assay; type: functional, organism-based; procedure, shortened: as §3
[29] = Drug level in CD1 mouse urine assessed as glucuronate level; type: ADME, tissue-based; conditions: in vivo
[30] = Drug level in CD1 mouse urine assessed as 2-{[(4-Hydroxyphenylcarbamoyl)methyl]sulphamoyl}benzoic acid level at 3 mmol/kg, po; type: ADME, tissue-based; conditions: in vivo; procedure, shortened: as §2
[31] = Drug level in CD1 mouse urine assessed as glucuronate level at 3 mmol/kg, po; type: ADME, tissue-based; conditions: in vivo; procedure, shortened: as §2

## O=C(CCN1C(=O)c2ccccc2S1(=O)=O)Nc1ccc(O)cc1
Mus musculus [1]
  Activity: 43.8%
Mus musculus [2]
  Activity: 28.85 U/ml

## O=C(CN1C(=O)c2ccccc2S1(=O)=O)Nc1ccc(O)cc1
HepG2 [3]
  Activity: inactive
[4]
  dose excreted: 0.9%
Mus musculus [5]
  Activity: inactive
Mus musculus [6]
  Activity: Not Active
Mus musculus [7]
  Activity: inactive
Mus musculus [8]
  Activity: Not Active
Mus musculus [9]
  Activity: Dose-dependent effect
  ED50: 260 µmol/kg
Mus musculus [1]
  Activity: 62.42%
Mus musculus [10]
  Activity: Not Active
Mus musculus [11]
  Activity: Not Active
Mus musculus [2]
  Activity: 30.5 U/ml
Mus musculus [12]
  Activity: Not Active
HepG2 [13]
  Activity: inactive
HepG2 [14]
  Activity: inactive
Mus musculus [15]
  Activity: inactive
Mus musculus [16]
  Activity: Dose-dependent effect
  ED50: 640 µmol/kg
HepG2 [17]
  Activity: inactive

## CC(=O)Nc1ccc(O)cc1 [ACETAMINOPHEN]
HepG2 [18]
  Activity: Active
Mus musculus [19]
  Activity: Active
Mus musculus [7]
  Activity: inactive
Mus musculus [9]
  Activity: Dose-dependent effect
  ED50: 1900 µmol/kg
Mus musculus [1]
  Activity: 61.32%
Mus musculus [20]
  Activity: Active
Mus musculus [21]
  Activity: inactive
Mus musculus [2]
  Activity: 299.01 U/ml
[22]
  mortality: 40%
HepG2 [23]
  Activity: Active
HepG2 [14]
  Activity: Active
Mus musculus [24]
  Activity: Active
Mus musculus [16]
  Activity: Dose-dependent effect
  ED50: 1290 µmol/kg
[25]
  LD50: 3700 µmol/kg
HepG2 [17]
  Activity: Active
Mus musculus [26]
  Activity: Active
HepG2 [27]
  Activity: Active
Mus musculus [28]
  Activity: inactive

## O=C(CNS(=O)(=O)c1ccccc1C(=O)O)Nc1ccc(O[C@@H]2O[C@H](C(=O)O)[C@@H](O)[C@H](O)[C@H]2O)cc1
[29]
  Activity: 23.7%

## O=C(CNS(=O)(=O)c1ccccc1C(=O)O)Nc1ccc(O)cc1
[30]
  Activity: 38.6%

## O=C(CCCCN1C(=O)c2ccccc2S1(=O)=O)Nc1ccc(O)cc1
Mus musculus [1]
  Activity: 32.56%
Mus musculus [2]
  Activity: 44.16 U/ml

## O=C(CCCN1C(=O)c2ccccc2S1(=O)=O)Nc1ccc(O)cc1
Mus musculus [1]
  Activity: 28.9%
Mus musculus [2]
  Activity: 82.62 U/ml

## O=C(CN1C(=O)c2ccccc2S1(=O)=O)Nc1ccc(O[C@@H]2O[C@H](C(=O)O)[C@@H](O)[C@H](O)[C@H]2O)cc1
[31]
  Activity: 32%

## O=C(CCCCCN1C(=O)c2ccccc2S1(=O)=O)Nc1ccc(O)cc1
Mus musculus [1]
  Activity: 53.72%
Mus musculus [2]
  Activity: 29.52 U/ml
